Source: PubChem BioAssay
The list is not random: actives were taken first. Their share in the collection is about 2.7%.
S100A4 inh HTS = inhibitors of S100A4-myosin IIA peptide binding, primary screen, biochemical, fluorescence polarization, TAMRA-MyoIIA peptide; Protein S100-A4 (Homo sapiens), P26447; inhibition, % at 10.7 µM; 360,000 compounds, 0.14% hits; AID 652163, 2013;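 active = mean inhibition of at least 70% across replicates, with every replicate also reaching that level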
Target sequence (P26447 whole entry, looked up): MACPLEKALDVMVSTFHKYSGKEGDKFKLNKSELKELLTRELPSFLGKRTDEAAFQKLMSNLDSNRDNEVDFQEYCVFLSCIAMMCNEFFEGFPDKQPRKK
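Material: S100A4 monomer protein / Buffer or medium: 50 mM HEPES pH 7.2, 10 mM CaCl2, 100 mM KCl / Times: 5 min incubation before reading / Benchmarks: neutral control DMSO, positive control TFP / Reagent: labelled myosin peptide probe, 5 nM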
FGF22 binding = binders of human FGF22 protein, primary screen, FGF22 synaptogenesis inhibitor project, biophysical, thermal shift, single point; activity (Tm shift, normalised), % at 9.99 µM; recombinant FGF22 thermal shift, SYPRO orange fluorescence; percent of sucrose octasulfate shift, DMSO zero; Fibroblast growth factor 22 (Homo sapiens), Q9HCT0; 340,000 compounds, 1.5% hits;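 active = mean Tm shift, scaled 0 neutral to 100 positive control, at about 1.3% or above, every replicate too, limit read from the data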
Target sequence (Q9HCT0 whole entry, looked up): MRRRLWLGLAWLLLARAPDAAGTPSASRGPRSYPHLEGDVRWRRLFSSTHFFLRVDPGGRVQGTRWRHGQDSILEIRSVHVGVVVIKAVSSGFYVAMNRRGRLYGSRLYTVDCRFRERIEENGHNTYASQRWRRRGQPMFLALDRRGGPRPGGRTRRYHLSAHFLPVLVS
F508del corr = F508del CFTR correction, initial screen, CFBE line, single point; CFBE cells, YFP halide quenching; stimulated with forskolin plus potentiator P3; % fluorescence drop versus neutral controls; activity (quench increase), % at 7.58 µM; 350,000 compounds, 0.36% hits; AID 720511, 2013;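 active = mean added fluorescence quench of at least 8% versus neutral control, with both replicates also reaching 8%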;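 also: cells transiently co-express mutant CFTR-F508del with the halide-sensitive YFP; corrector assay measuring rescue of mutant channel to the surface after 24 h compound exposure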
E-sel inducer = E-selectin induction in HUVECs, primary screen, imaging, HUVEC, immunofluorescence imaging, single point; normalized: neutral wells 0, TNF-alpha wells 100; 260,000 compounds, 0.37% hits; AID 686992, 2013; activation, % at 7.58 µM; P16581;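 active = mean E-selectin-positive cell signal at least 10% of the positive control, reached in at least 60% of replicates, without over 20% cell loss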
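material = human umbilical vein endothelial cells (HUVEC), E-selectin induction | quantity = 3,000 cells/well | medium = EGM-2 growth medium on 0.1% gelatin-coated wells | technique = immunofluorescence imaging | read-out basis = % PE-positive cells | control set = TNF-alpha positive control, DMSO neutral control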
HIV Env fusion = inhibitors of HIV-1 Env-driven cell-cell fusion, primary screen, HeLa-JRFL effector, CEM21 target cells, luciferase; inhibition, % at 12.3 µM; 360,000 compounds, 1.1% hits; AID 651610, 2012;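 active = mean replicate inhibition score of at least 50 and every replicate individually at or above 50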;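 also: 0% = plate neutral controls and 100% = maraviroc near 300 nM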
Numbers without * were called inactive; i = inactive; nt = not tested or not shown; [ ] = another dose, or the depositor's remark.

SMILES	S100A4 inh HTS	FGF22 binding	F508del corr	E-sel inducer	HIV Env fusion
O=Cc1ccc(F)c([B-](F)(F)F)c1	-5	43*	-1	0	-11
Cn1c(CN2CCCCC2)nc2cc(NC(=O)c3cccc(Br)c3)ccc21	nt	nt	nt	nt	67*
CN(C)CC(=O)N[C@H]1CC[C@H](CCNC(=O)C2CC2)O[C@H]1CO	8	nt	1	0	nt
CCCNC(=O)C1(C)CCCN(C(=O)C2(c3ccc(Cl)cc3)CCCC2)C1 (configuration not stated)	-1	0	0	0	26
CN1CCN(/N=C/c2cccc(Cl)c2Cl)CC1	-9	44*	1	nt	-9
O=C(CCNc1n[nH]c(=O)[nH]c1=O)N/N=C/c1ccc(C(F)(F)F)cc1	0	43*	0	nt	9
COc1ccc2c3c([nH]c2c1)[C@@H](CO)N(C(=O)c1cccc(F)c1)CC31CCN(C(=O)c2ccccc2)CC1	-8	0	-11	0	nt
C[C@H]1CCCCO[C@H](CN(C)S(=O)(=O)c2ccccc2)[C@@H](C)CN([C@@H](C)CO)C(=O)c2cc(NC(=O)Nc3ccc4c(c3)OCO4)ccc2O1	2	-1	-1	0	4[16.7 µM]
CCOC(=O)C1(Cc2cccc(OC)c2)CCN(Cc2ccccc2OC)CC1	2	43*	4	nt	-10
Cc1ccccc1SCC(=O)OCC(=O)NCCNC(=O)COC(=O)CSc1ccccc1C	-10	0	3	1	2
COc1ccc(/C=C/C(=O)c2cc3c(cc2N)OCO3)cc1	-5	43*	-3	nt	-29
CCCN(C(=O)CCc1cn(CCC)c2ccccc12)c1ccc(Oc2cccnc2)cc1	-9	0	-1	0	70*
CSc1nc(-c2ccc(Cl)cc2)c(C#N)c(=O)[nH]1	2	nt	-6	nt	59*
CCCN1C[C@H](C)[C@@H](OC)CN(C)C(=O)c2ccc(NC(=O)c3cnccn3)cc2OC[C@@H]1C	7	nt	-1	0	nt
C[C@H](CO)N1C[C@H](C)[C@H](CN(C)C)OCCCC[C@H](C)Oc2ccc(NC(=O)Nc3ccc4c(c3)OCO4)cc2C1=O	4	0	-4	0	25[16.7 µM]
CN(C)C(=O)C(CCN1CCC(O)(c2ccc(Cl)cc2)CC1)(c1ccccc1)c1ccccc1	-9	0	11*	0	i
Cc1noc(C)c1S(=O)(=O)N(C)C[C@@H]1Oc2ccc(NS(=O)(=O)c3ccc(F)cc3)cc2C(=O)N([C@@H](C)CO)C[C@@H]1C	nt	nt	2	-10	-3[16.7 µM]
O=C1NC[C@H](CCCCN2C[C@H](Cc3ccc(O)cc3)N(Cc3ccccc3)C(=O)C2=O)N(CCc2ccc(O)cc2)C1=O	-1	0	-1	5	0
CC1CCN(S(=O)(=O)c2ccc(NC(=O)Cc3ccc(S(=O)(=O)N4CCOCC4)s3)cc2)CC1	-15	0	3	0	61*
CCCc1cn(CC[C@@H]2CC[C@H](NC(=O)C3CCCCC3)[C@H](CO)O2)nn1	6	0	-2	0	-20[16.7 µM]
COC(=O)[C@H](CC(C)C)NS(=O)(=O)c1ccccc1	-3	0	5	0	2
C[C@H]1CN([C@@H](C)CO)C(=O)c2cc(C#Cc3ccncc3)cnc2O[C@H]1CN(C)C(=O)CN(C)C	4	0	-2	0	nt
c1ccc(CNC23CC4CC(CC(C4)C2)C3)nc1	-2	43*	-5	3	-13
COCC(=O)Nc1ccc2c(c1)OC[C@H](C)N(C(=O)c1ccccc1F)C[C@@H](C)[C@H](OC)CN(C)C2=O	10	0	-2	0	nt
CC(CN1C(C)CCCC1C)OC(=O)c1ccc(Cl)cc1 (configuration not stated)	-9	44*	-4	nt	0
CCN1C(=O)/C(=C/C=C2\C=CN(CC)c3ccccc32)SC1=S	nt	nt	nt	nt	-22
O=C(Nc1cc(C(F)(F)F)ccc1F)C1Cc2c(-c3ccccc3Oc3ccccc3)ccnc2O1 (configuration not stated)	0	0	0	0	79*
C[C@H](CO)N1C[C@H](C)[C@H](CN(C)Cc2ccc(C(F)(F)F)cc2)Oc2ccc(NC(=O)Cc3cn(C)c4ccccc34)cc2CC1=O	-6	0	-4	228*	14[16.7 µM]
O=C(C[C@@H]1CC[C@@H](NC(=O)C2CC2)[C@H](CO)O1)Nc1nccs1	4	1	-5	0	22[16.7 µM]
